Rows were chosen to be rich in hits. Some 2.2% of all compounds tested hit in one or more screens of this group.
Apaf-1 inh: inhibitors of human Apaf-1 apoptosome, primary screen, biochemical, DEVD-Rh110 fluorescence, uHTS. reconstituted apoptosome caspase-3 activity. inhibition, % at 20 µM. Apoptotic protease-activating factor 1 (Homo sapiens), O14727. hit rate 0.71% among 330,000; active = inhibition of at least 40% at 20 µM;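 also: plate controls were DMSO wells for no effect and DEVD-CHO caspase inhibitor wells for full effect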
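System: reconstituted apoptosome with Apaf-1, cytochrome c, caspase-9, procaspase-3, dATP; Signal: Rh110 fluorescence intensity; Schedule: 30 min compound preincubation, 50 min activation, room temperature; Reagent: cytochrome c trigger plus (Z-DEVD)2-Rh110 caspase-3 substrate.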
Rin1-Abl PPI inh: inhibitors of Rin1-Abl protein binding, primary screen, biochemical, TR-FRET; inhibition, % at 7.35 µM; hit rate 0.4% among 360,000; in the data active = inhibition above about 5%, passing the limit was not always enough
GSTO1 counter: inhibitors of recombinant GSTO1, primary screen, counter-screen for RBBP9 inhibitor project, biochemical, fluorescence polarization; Glutathione S-transferase omega-1 (Homo sapiens), P78417; activity-based probe fluorescence polarization; inhibition, % at 5.96 µM; hit rate 1.1% among 300,000;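 active = inhibition above the campaign mean inhibition plus 3 SD, cut at about 35% in these data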;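 also: 0% = GSTO1-1 with DMSO and 100% = wells lacking GSTO1-1 enzyme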
UBC13 polyUb: UBC13 polyubiquitin chain formation inhibitors, primary screen, biochemical, TR-FRET, uHTS | Ubiquitin-conjugating enzyme E2 N (Homo sapiens), P61088 | inhibition, % at 20 µM | hit rate 0.47% among 330,000 | AID 485273, 2010; in the data active = inhibition above about 45%, passing the limit was not always enough
SUMO HTRF inh: inhibitors of in vitro SUMOylation cascade, primary screen, biochemical, HTRF, uHTS; inhibition, % at 35 µM; SUMO-conjugating enzyme UBC9 (Homo sapiens), P63279; hit rate 0.36% among 290,000; HTRF SUMOylation assay, SAE1/SAE2 + UBC9; AID 2006, 2009; in the data active = inhibition above about 50%, passing the limit was not always enough
PAD4 inh: human PAD4 inhibitors, primary screen, biochemical, fluorescence polarization, 1536-well format; Protein-arginine deiminase type-4 (Homo sapiens), Q9UM07; recombinant PAD4, RCA probe fluorescence polarization; inhibition, % at 6.36 µM; hit rate 0.41% among 330,000;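 active = percent inhibition above a cutoff equal to the mean of all tested compounds plus 3 SD, cut at about 15% in these data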;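 also: 0% = PAD4 with RCA probe and DMSO and 100% = probe without PAD4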
Target sequence (Q9UM07 whole entry, looked up): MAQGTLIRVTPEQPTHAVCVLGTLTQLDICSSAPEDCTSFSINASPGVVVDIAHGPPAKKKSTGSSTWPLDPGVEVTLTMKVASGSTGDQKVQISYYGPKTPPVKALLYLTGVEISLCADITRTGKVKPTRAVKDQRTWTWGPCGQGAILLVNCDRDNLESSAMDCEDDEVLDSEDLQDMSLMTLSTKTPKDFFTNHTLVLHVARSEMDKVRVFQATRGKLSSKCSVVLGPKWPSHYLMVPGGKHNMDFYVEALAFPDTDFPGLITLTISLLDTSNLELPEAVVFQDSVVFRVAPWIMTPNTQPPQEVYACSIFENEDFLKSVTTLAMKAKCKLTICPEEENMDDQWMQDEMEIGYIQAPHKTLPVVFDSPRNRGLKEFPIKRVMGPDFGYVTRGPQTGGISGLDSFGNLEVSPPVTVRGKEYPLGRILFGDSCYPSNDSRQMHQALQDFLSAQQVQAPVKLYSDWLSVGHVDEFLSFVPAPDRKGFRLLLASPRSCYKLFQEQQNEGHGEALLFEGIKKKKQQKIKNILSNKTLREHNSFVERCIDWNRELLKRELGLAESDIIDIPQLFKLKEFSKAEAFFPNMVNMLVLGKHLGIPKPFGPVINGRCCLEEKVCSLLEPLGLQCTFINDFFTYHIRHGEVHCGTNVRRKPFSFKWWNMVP
Rin1 Abl conf: Rin1-Abl binding inhibitor retest, confirmation, biochemical, TR-FRET; shares compounds with Rin1-Abl PPI inh; purified proteins; inhibition, % at 7.35 µM; hit rate 49% among 1,300; AID 602124, 2011
GFP quencher: GFP fluorescence inhibitors and quenchers, artefact control for Rin1-Abl interaction inhibitor project, biochemical; shares compounds with Rin1-Abl PPI inh; inhibitors/quenchers counterscreen; inhibition, % at 6.75 µM; hit rate 8.5% among 1,300; AID 602125, 2011;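 also: ABL1-eGFP fusion protein alone without its partner RIN1-SBP; 0% = protein with vehicle and 100% = wells lacking protein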
Numbers without * were called inactive; ! = not confirmed by another sample. Rule as the data show it, unless noted: active = inhibition above about 6.5%; inactive = the rest.

`COc1cc(NC(=O)c2cc(-c3ccc4c(c3)OCO4)on2)cc(OC)c1OC` gave Apaf-1 inh 0.5, Rin1-Abl PPI inh 11.6*, GSTO1 counter -4.3, UBC13 polyUb 5.1, SUMO HTRF inh 9.5, PAD4 inh -1.1, Rin1 Abl conf -1.6 and GFP quencher -0.5.
For OC1CCCN(Cc2nc(Cc3ccccc3Cl)no2)C1 (configuration not stated) the results were Apaf-1 inh -7.5, Rin1-Abl PPI inh 8.8*, GSTO1 counter -0.4, UBC13 polyUb 8.9, SUMO HTRF inh 11.8, PAD4 inh 3.9, Rin1 Abl conf -2.3 and GFP quencher -3.4.
`CC(=O)c1ccc(OC(C)C(=O)OCC(=O)NCCc2ccccc2)cc1` (configuration not stated) gave Apaf-1 inh -3.6, Rin1-Abl PPI inh 5.9, UBC13 polyUb -3.0 and PAD4 inh 0.9.
Screening O=C1c2ccccc2C(=O)C12OC(c1ccccc1)C1(C(=O)c3ccccc3C1=O)C2c1ccc([N+](=O)[O-])cc1 (configuration not stated) returned Apaf-1 inh 19.3, Rin1-Abl PPI inh -1.0, GSTO1 counter -4.7, UBC13 polyUb -41.9 and PAD4 inh -8.8.
Screening COc1ccc(C(NC(C)=O)c2cc(Cl)c3cccnc3c2O)cc1 (configuration not stated) returned Apaf-1 inh -1.9, Rin1-Abl PPI inh 8.2*, GSTO1 counter -4.0, UBC13 polyUb -11.3, SUMO HTRF inh -14.8, PAD4 inh -2.9, Rin1 Abl conf 7.0* and GFP quencher 1.2.
For Cc1ccc(C(=O)N2CCCC(CCC(=O)N3CCN(c4ccccn4)CC3)C2)cc1C (configuration not stated) the results were Apaf-1 inh 12.0, Rin1-Abl PPI inh 9.4*, GSTO1 counter -5.7, UBC13 polyUb 0.0, SUMO HTRF inh -9.0, PAD4 inh -9.7, Rin1 Abl conf 3.5 and GFP quencher -1.7.
Screening COc1ccc(C(c2nnnn2-c2c(C)cccc2C)N2CCN(C/C=C/c3ccccc3)CC2)cc1 (configuration not stated) returned Rin1-Abl PPI inh -1.7.
For O=C(CCC1CCCN(C(=O)C2(c3ccccc3)CC2)C1)N1CCN(c2ccccn2)CC1 (configuration not stated) the results were Apaf-1 inh 4.1, Rin1-Abl PPI inh 10.0*, GSTO1 counter 1.4, UBC13 polyUb 2.5, SUMO HTRF inh 0.5, PAD4 inh -4.8, Rin1 Abl conf 4.1 and GFP quencher 0.1.
Screening Cc1ccc2c(Cl)c(C(=O)NCCCN3CCOCC3)sc2c1 returned Rin1-Abl PPI inh -2.4.
Cn1c(=O)c(=O)n(C)c2cc(S(=O)(=O)N3CCCC3C(=O)Nc3ccccc3F)ccc21 (configuration not stated) was read as Apaf-1 inh -5.9, Rin1-Abl PPI inh -2.3, GSTO1 counter 5.4, UBC13 polyUb 3.2, SUMO HTRF inh 4.1 and PAD4 inh 0.0.
Screening COCCn1c(SCC(=O)Nc2cccc(OC)c2)nnc1-c1ccc(Cl)cc1 returned Apaf-1 inh -8.7, Rin1-Abl PPI inh 0.8, GSTO1 counter 1.9, UBC13 polyUb 11.8, SUMO HTRF inh -13.5 and PAD4 inh -3.6.
O=C(NC1CCCC1)c1cc(S(=O)(=O)N2CCCC2)ccc1Cl was read as Apaf-1 inh 0.0, Rin1-Abl PPI inh 7.6*, GSTO1 counter 0.4, UBC13 polyUb -9.9, SUMO HTRF inh 5.4, PAD4 inh -2.5, Rin1 Abl conf -0.8 and GFP quencher -0.1.
`CCOC(=O)CN1C(=O)S/C(=C/c2ccco2)C1=O` gave Apaf-1 inh 4.6, Rin1-Abl PPI inh -1.2, GSTO1 counter 11.5, UBC13 polyUb -9.8, SUMO HTRF inh 10.3 and PAD4 inh -1.7.
For CCc1ccc(C(=O)Cc2cc3cccc(OC)c3oc2=O)cc1 the results were Apaf-1 inh 8.1, Rin1-Abl PPI inh 8.5*, GSTO1 counter 3.2, UBC13 polyUb 5.9, SUMO HTRF inh -6.3, PAD4 inh -0.8, Rin1 Abl conf 0.6 and GFP quencher -0.4.
Oc1ccc(C2CNCCc3c2cc(O)c(O)c3Cl)cc1 (configuration not stated) was read as Apaf-1 inh -4.7, Rin1-Abl PPI inh 18.4*!, GSTO1 counter -3.0, UBC13 polyUb 11.0, PAD4 inh -2.3, Rin1 Abl conf 30.4* and GFP quencher 8.4*.
`COc1ccc(CC(=O)OCC(=O)NCc2ccccc2Cl)cc1OC` gave Apaf-1 inh -15.5, Rin1-Abl PPI inh 10.1*, GSTO1 counter 1.6, UBC13 polyUb 3.4, SUMO HTRF inh -10.7, PAD4 inh -4.2, Rin1 Abl conf 3.2 and GFP quencher -0.4.
CCCNc1ncc2c(=O)[nH][nH]c(=O)c2n1 was read as Rin1-Abl PPI inh 2.1.
Screening O=C(CSCc1ccco1)N1CCc2ccccc21 returned Apaf-1 inh 9.2, Rin1-Abl PPI inh 1.4, GSTO1 counter 9.0, UBC13 polyUb 6.5, SUMO HTRF inh 3.3 and PAD4 inh 2.4.
Screening CSc1ccc(NC(=O)N2CCC(C(=O)c3ccc(F)cc3)CC2)cc1 returned Apaf-1 inh 7.7, Rin1-Abl PPI inh 7.4*, GSTO1 counter 3.5, UBC13 polyUb 8.6, SUMO HTRF inh 13.5, PAD4 inh -1.3, Rin1 Abl conf -1.3 and GFP quencher 0.1.
O=C1NNC(c2ccccc2)=N/C1=C\c1ccccc1Cl was read as Rin1-Abl PPI inh 6.8*, SUMO HTRF inh 81.2, Rin1 Abl conf 8.3* and GFP quencher -1.0.
For O=C(O)CC1(CC(=O)Nc2cccc(C(=O)O)c2)CCCC1 the results were Apaf-1 inh 7.7, Rin1-Abl PPI inh 8.0*, GSTO1 counter -5.7, UBC13 polyUb -0.3, SUMO HTRF inh 3.9, PAD4 inh 1.7, Rin1 Abl conf -1.8 and GFP quencher -0.3.
Screening CC(=O)NC(c1ccccc1)c1cc(Cl)c2cccnc2c1O (configuration not stated) returned Apaf-1 inh -3.1, Rin1-Abl PPI inh 12.2*, GSTO1 counter -2.6, UBC13 polyUb -13.9, SUMO HTRF inh 11.4, PAD4 inh -1.5, Rin1 Abl conf 10.4* and GFP quencher 5.1.
`Cc1nc2ccccc2c2oc(C(=O)N3CCN(C4CCCCC4)CC3)cc12` gave Apaf-1 inh 6.9, Rin1-Abl PPI inh -1.5, GSTO1 counter 9.9, UBC13 polyUb 10.0, SUMO HTRF inh 20.5 and PAD4 inh -1.9.
`CCOP(=O)(c1ccc(N(C)C)cc1)C(O)c1ccccc1F` (configuration not stated) gave Apaf-1 inh 6.1, Rin1-Abl PPI inh -3.7, GSTO1 counter 27.7, UBC13 polyUb -0.5, SUMO HTRF inh -0.1 and PAD4 inh 1.1.

Compound activity (PubChem)
